pIC50, pKd: −log10 of the molar value.
What was measured:
MCF7 = assay: cells; assay type: functional, cell-based; settings: Homo sapiens, MCF7, 72 h
Histone deacetylase 1 = Histone deacetylase 1 (Homo sapiens, UniProt Q13547); assay: Inhibition of C-terminal FLAG His tagged full length human recombinant HDAC1 (1 to 482 residues) expressed in baculovirus infected sf21 cells using RHKKAc as substrate in presence of ATP
[1] = target: T1, Protein deacetylase HDAC6 (Homo sapiens, UniProt Q9UBN7); assay: Inhibition of N-terminal GST tagged human HDAC6 (1 to 1215 residues) expressed in baculovirus infected insect cells using RHKKAc as substrate in presence of ATP
T1 sequence (Q9UBN7 whole entry): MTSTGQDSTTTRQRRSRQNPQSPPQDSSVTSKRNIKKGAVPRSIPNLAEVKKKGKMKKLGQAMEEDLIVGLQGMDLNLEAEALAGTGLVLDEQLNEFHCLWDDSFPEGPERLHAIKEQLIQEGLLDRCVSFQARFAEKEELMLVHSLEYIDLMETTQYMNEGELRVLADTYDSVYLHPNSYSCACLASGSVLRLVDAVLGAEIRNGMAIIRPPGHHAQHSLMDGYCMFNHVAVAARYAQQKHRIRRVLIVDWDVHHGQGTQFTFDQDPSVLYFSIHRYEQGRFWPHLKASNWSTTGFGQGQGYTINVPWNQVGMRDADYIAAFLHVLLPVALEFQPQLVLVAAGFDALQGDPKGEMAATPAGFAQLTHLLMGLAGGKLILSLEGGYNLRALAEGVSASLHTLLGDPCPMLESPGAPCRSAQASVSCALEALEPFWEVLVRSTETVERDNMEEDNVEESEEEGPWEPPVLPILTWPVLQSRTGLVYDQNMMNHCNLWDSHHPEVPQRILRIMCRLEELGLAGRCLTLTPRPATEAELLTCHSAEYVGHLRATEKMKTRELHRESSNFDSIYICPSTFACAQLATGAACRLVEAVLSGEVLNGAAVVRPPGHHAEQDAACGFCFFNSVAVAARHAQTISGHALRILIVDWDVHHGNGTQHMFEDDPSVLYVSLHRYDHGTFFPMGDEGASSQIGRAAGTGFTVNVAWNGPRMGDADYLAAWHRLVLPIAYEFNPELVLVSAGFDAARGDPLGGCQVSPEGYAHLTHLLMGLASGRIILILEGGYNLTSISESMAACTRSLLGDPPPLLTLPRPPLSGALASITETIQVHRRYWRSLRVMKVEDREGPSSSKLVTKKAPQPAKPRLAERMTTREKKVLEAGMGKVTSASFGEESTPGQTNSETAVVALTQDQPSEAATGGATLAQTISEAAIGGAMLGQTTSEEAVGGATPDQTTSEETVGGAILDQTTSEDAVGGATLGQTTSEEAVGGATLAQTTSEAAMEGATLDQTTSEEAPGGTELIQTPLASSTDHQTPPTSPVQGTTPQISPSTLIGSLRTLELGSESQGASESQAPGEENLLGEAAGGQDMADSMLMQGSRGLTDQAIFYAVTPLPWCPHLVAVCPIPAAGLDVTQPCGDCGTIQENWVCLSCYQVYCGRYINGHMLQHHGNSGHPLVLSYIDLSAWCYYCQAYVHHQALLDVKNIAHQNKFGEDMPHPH

MDA-MB-231 = assay: cells; assay type: functional, cell-based; settings: Homo sapiens, MDA-MB-231, 72 h
HCT-116 = assay: Antiproliferative activity against human HCT116 cells after 72 hrs by MTT assay; assay type: functional, cell-based; settings: HCT-116, 72 h
PC-3 = assay: cells; assay type: functional, cell-based; settings: Homo sapiens, PC-3, 72 h
[2] = target: T2, Tyrosine-protein kinase JAK2 (Homo sapiens, UniProt O60674); assay: Binding affinity to N-terminal His tagged human recombinant JAK2 (1014 to 1132 residues) expressed in Escherichia coli after 60 to 90 mins by LC/MS analysis; settings: read-out: Kd(app)
[3] = target: T2, Tyrosine-protein kinase JAK2; assay: Inhibition of human JAK2 using poly[Glu:Tyr] as substrate in presence of [gamma-33P]-ATP
HL-60 [4] = assay: Antiproliferative activity against human HL60 cells; assay type: functional, cell-based
Jurkat = assay: cells; assay type: functional, cell-based; settings: Homo sapiens
HEL 92.1.7 = assay: cells; assay type: functional, cell-based; settings: Homo sapiens, HEL 92.1.7, 36 h
Histone deacetylase 2 = Histone deacetylase 2 (Homo sapiens, UniProt Q92769); assay: Inhibition of C-terminal GST tagged human recombinant HDAC2 (1 to 488 residues) expressed in Baculovirus infected insect cells in presence of ATP
Procedure, shortened: (§1)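 HDAC enzyme inhibition was run by a contract laboratory.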

[5] = target: Histone deacetylase 3/Nuclear receptor corepressor 2 (HDAC3/NCoR2) (Homo sapiens, UniProt O15379); assay: Inhibition of human recombinant HDAC3 (1 to 428 residues)/N-terminal GST-tagged NCOR2 (395 to 489 residues) expressed in Baculovirus infected insect cells in presence of ATP
Procedure, shortened: as §1

Histone deacetylase 5 = Histone deacetylase 5 (Homo sapiens, UniProt Q9UQL6); assay: Inhibition of C-terminal His tagged human recombinant HDAC5 (657 to 1123 residues) expressed in Baculovirus infected insect cells in presence of ATP
Procedure, shortened: as §1

[6] = target: Polyamine deacetylase HDAC10 (Homo sapiens, UniProt Q969S8); assay: Inhibition of human HDAC10 using fluorogenic peptide from p53 residues 379 to 382 as substrate in presence of ATP
Procedure, shortened: as §1

[7] = target: Histone deacetylase 11 (Homo sapiens) (UniProt Q96DB2); assay: Inhibition of C-terminal His tagged human recombinant HDAC11 (1 to 347 residues) expressed in Baculovirus infected insect cells at 10 uM in presence of ATP relative to control
Procedure, shortened: as §1

[8] = target: Non-receptor tyrosine-protein kinase TYK2 (Homo sapiens, UniProt P29597); assay: Inhibition of human TYK2 using KKSRGDYMTMQIG as substrate in presence of [gamma-33P]-ATP
Procedure, shortened: (§2)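 Kinase inhibition was tested by radiometric "Hotspot" profiling at a contract laboratory with 10 μM ATP.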

[9] = target: Histone deacetylase 4 (Homo sapiens) (UniProt P56524); assay: Inhibition of N-terminal GST tagged/C-terminal His tagged human recombinant HDAC4 (627 to 1084 residues) expressed in Baculovirus infected insect cells in presence of ATP; settings: concentration not given here
Procedure, shortened: as §1

[10] = target: T3, Tyrosine-protein kinase JAK3 (Homo sapiens, UniProt P52333); assay: Inhibition of human JAK3 using GEEEEYFELVKKKK as substrate in presence of [gamma-33P]-ATP
T3 sequence (P52333 whole entry): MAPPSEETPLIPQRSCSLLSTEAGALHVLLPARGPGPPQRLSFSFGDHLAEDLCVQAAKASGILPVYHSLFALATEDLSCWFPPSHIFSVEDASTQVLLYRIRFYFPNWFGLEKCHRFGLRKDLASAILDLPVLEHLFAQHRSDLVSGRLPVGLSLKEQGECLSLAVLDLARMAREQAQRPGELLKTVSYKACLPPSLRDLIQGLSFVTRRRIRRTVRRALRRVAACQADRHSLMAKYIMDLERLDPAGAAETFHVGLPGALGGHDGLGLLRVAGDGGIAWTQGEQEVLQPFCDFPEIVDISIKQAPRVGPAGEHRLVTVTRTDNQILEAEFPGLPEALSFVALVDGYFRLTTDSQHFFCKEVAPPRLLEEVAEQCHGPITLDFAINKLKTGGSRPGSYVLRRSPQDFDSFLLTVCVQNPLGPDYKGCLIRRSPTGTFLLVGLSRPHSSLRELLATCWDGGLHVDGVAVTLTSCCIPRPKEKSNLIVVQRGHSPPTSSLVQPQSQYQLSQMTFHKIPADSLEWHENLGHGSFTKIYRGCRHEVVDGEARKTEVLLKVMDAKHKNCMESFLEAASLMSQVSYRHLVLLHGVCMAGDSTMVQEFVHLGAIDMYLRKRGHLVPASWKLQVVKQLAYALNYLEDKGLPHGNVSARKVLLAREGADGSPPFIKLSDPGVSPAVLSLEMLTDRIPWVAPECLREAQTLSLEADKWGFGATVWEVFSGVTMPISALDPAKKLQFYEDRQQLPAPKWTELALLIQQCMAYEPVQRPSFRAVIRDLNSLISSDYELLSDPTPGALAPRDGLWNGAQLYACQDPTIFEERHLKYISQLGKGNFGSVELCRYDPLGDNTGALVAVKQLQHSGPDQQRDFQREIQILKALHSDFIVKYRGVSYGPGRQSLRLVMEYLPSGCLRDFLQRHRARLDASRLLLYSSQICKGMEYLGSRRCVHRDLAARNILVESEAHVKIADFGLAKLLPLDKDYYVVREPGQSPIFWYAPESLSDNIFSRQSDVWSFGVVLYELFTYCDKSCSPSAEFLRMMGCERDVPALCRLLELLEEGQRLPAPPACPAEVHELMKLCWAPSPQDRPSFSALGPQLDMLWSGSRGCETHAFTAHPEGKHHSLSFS
Procedure, shortened: as §2

[11] = target: Tyrosine-protein kinase JAK1 (Homo sapiens, UniProt P23458); assay: Inhibition of human JAK1 using poly[Glu:Tyr] as substrate in presence of [gamma-33P]-ATP
Procedure, shortened: as §2

Histone deacetylase 8 = Histone deacetylase 8 (Homo sapiens, UniProt Q9BY41); assay: Inhibition of C-terminal His tagged human recombinant HDAC8 (1 to 377 residues) expressed in Baculovirus infected insect cells in presence of ATP
Procedure, shortened: as §1

Histone deacetylase 9 = Histone deacetylase 9 (Homo sapiens, UniProt Q9UKV0); assay: Inhibition of HDAC9 (unknown origin) in presence of ATP
Procedure, shortened: as §1

[12] = target: Histone deacetylase 7 (Homo sapiens) (UniProt Q8WUI4); assay: Inhibition of N-terminal GST tagged human recombinant HDAC7 (518 to 991 residues) expressed in Baculovirus infected insect cells at 10 uM in presence of ATP relative to control
Procedure, shortened: as §1

cells [13] = assay type: functional, cell-based; settings: Homo sapiens, NKYS, 48 h
KMS-12-BM = assay: cells; assay type: functional, cell-based; settings: Homo sapiens, 48 h
cells [14] = assay type: ADME, cell-based; settings: Homo sapiens, AC10, 24 h
MOLM-14 = assay: cells; assay type: functional, cell-based; settings: Homo sapiens, MOLM-14, 48 h
HL-60 [15] = assay: Antiproliferative activity against human HL60 cells at 4 uM after 36 hrs by PrestoBlue dye based assay relative to control; assay type: functional

Sequence of Histone deacetylase 1 (Q13547 whole entry, the tested form may be a part): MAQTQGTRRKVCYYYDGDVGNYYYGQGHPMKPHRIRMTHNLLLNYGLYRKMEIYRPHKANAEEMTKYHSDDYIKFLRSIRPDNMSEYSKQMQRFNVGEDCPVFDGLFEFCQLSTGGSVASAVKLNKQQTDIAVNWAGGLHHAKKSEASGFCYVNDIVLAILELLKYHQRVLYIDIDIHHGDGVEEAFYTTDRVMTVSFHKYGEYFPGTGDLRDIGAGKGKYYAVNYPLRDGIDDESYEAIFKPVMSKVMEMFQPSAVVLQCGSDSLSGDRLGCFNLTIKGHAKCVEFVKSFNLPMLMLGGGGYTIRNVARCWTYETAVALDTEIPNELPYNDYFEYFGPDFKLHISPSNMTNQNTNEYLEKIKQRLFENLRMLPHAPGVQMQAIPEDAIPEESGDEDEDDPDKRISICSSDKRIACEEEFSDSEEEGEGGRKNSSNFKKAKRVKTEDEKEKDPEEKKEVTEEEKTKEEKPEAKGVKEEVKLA
T2 sequence (O60674 whole entry, the tested form may be a part): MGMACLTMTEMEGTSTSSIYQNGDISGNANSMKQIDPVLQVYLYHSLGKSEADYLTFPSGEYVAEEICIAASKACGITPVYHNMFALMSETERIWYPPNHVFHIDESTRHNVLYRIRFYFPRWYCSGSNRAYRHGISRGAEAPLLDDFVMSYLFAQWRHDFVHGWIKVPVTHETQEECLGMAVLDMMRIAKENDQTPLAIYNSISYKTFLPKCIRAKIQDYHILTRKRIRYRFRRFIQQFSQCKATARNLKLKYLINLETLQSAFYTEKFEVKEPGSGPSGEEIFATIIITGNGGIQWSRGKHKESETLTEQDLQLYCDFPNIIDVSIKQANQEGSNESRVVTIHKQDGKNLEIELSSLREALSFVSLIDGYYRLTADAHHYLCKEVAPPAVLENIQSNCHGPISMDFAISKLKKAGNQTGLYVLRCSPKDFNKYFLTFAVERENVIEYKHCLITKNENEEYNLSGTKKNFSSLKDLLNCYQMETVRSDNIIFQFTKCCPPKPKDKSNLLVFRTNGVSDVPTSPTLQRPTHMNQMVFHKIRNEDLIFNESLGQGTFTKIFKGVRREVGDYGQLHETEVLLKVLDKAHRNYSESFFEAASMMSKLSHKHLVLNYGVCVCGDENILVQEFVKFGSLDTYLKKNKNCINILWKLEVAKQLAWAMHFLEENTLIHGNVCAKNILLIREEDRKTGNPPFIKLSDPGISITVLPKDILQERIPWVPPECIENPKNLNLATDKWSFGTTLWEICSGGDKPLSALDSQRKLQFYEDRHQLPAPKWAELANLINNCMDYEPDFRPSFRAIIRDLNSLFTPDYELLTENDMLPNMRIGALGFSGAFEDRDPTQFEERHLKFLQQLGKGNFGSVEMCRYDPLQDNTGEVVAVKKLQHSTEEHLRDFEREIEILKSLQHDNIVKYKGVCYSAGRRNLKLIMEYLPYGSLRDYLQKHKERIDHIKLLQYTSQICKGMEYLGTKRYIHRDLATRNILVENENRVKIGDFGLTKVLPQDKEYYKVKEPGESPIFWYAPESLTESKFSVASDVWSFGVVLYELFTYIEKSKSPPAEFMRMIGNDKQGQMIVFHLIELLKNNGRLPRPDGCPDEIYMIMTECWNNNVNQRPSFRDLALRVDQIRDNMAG
Sequence of Non-receptor tyrosine-protein kinase TYK2 (P29597 whole entry): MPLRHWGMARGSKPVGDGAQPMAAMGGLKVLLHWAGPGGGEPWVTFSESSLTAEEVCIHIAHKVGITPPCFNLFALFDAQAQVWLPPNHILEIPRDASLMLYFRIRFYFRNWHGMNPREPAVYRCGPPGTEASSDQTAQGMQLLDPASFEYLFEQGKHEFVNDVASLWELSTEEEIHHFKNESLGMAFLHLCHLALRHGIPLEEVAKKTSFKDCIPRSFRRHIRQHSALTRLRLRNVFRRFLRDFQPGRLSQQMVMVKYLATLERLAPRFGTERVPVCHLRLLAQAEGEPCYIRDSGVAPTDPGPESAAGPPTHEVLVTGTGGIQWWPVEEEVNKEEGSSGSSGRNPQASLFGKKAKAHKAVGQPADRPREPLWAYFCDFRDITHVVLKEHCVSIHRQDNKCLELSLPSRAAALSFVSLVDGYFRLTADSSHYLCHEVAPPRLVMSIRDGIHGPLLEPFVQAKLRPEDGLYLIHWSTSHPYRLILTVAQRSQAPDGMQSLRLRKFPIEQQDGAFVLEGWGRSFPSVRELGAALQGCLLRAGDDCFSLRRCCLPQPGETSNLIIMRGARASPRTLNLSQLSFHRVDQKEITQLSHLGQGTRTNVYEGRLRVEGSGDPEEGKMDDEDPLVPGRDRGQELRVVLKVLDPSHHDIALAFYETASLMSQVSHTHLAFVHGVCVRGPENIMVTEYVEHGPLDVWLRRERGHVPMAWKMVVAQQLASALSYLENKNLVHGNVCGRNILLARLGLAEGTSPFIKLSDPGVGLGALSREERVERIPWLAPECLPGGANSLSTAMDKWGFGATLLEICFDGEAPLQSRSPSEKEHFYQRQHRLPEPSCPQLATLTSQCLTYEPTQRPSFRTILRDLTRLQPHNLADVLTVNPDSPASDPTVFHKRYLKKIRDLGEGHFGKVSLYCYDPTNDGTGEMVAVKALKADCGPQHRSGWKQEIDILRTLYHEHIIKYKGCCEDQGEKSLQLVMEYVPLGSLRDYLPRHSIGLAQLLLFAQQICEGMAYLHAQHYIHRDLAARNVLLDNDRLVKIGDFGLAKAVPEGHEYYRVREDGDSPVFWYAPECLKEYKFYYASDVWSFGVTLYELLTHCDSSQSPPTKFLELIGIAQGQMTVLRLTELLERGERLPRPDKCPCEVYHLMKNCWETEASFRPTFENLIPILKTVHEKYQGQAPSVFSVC
Sequence of Polyamine deacetylase HDAC10 (Q969S8 whole entry, the tested form may be a part): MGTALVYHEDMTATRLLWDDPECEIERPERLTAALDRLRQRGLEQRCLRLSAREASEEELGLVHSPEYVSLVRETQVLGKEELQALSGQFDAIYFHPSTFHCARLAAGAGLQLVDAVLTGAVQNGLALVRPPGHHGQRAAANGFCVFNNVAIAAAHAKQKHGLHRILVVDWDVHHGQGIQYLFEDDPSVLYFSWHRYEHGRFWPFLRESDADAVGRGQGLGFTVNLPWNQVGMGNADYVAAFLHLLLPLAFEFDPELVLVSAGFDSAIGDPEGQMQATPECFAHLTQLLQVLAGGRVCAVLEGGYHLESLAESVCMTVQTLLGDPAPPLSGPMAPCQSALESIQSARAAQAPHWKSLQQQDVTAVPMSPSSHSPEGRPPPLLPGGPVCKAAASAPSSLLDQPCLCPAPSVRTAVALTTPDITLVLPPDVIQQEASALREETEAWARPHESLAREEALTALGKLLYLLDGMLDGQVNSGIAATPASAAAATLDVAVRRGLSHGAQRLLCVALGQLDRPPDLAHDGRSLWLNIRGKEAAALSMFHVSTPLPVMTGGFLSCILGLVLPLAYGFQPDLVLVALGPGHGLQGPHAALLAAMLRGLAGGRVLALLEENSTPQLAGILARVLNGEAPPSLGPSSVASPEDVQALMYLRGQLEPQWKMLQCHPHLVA
Sequence of Histone deacetylase 7 (Homo sapiens) (Q8WUI4 whole entry, the tested form may be a part): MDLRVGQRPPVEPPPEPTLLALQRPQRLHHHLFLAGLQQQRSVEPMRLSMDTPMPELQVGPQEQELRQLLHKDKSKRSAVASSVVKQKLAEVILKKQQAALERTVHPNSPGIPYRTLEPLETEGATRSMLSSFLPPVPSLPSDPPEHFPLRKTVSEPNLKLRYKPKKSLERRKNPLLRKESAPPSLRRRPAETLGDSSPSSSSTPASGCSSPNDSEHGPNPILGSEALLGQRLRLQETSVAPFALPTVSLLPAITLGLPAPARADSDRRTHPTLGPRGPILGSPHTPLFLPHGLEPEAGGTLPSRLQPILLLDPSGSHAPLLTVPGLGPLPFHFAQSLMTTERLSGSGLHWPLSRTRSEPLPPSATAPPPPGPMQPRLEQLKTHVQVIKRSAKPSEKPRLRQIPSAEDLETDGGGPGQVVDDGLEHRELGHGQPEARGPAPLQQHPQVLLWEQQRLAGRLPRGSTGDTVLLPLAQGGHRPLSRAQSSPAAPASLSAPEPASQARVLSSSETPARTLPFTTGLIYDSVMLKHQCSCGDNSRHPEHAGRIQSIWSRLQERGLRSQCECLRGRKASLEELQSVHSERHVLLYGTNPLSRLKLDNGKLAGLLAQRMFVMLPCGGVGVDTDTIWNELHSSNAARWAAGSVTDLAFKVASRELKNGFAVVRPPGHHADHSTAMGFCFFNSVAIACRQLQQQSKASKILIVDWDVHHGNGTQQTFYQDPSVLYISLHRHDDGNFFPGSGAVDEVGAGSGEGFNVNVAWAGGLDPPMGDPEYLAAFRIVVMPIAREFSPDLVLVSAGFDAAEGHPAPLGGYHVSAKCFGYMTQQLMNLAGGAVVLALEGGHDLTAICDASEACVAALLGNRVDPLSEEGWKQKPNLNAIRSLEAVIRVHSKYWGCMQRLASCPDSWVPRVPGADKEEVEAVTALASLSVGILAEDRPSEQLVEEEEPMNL
Sequence of Histone deacetylase 2 (Q92769 whole entry, the tested form may be a part): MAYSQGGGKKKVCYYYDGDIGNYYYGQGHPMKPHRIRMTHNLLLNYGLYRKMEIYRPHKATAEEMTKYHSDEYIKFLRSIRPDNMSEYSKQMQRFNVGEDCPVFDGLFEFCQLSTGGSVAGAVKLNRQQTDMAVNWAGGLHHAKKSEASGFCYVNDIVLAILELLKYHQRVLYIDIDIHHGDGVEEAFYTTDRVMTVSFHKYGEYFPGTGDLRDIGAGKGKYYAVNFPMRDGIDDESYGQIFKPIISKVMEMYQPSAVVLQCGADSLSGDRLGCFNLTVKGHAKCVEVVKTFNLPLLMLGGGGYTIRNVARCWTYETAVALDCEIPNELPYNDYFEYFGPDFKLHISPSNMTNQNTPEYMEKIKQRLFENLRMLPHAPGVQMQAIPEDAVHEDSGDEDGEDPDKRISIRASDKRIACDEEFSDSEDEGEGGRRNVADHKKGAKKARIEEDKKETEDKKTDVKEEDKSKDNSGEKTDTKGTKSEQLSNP

Row | pIC50 (MCF7) | pIC50 (Histone deacetylase 1) | pIC50 [1] | pIC50 (MDA-MB-231) | pIC50 (HCT-116) | pIC50 (PC-3) | pKd [2] | pIC50 [3] | Structure (SMILES) | also measured
1 | 4.89 | 6.07 | 8.22 | 4.76 | 4.34 | < 4.00 | – | – | O=C(CCCCn1cc(-c2ncnc3[nH]ccc23)cn1)NO | –
2 | 5.09 | 6.86 | 8.54 | – | 5.05 | 4.73 | – | – | O=C(CCCCCn1cc(-c2ncnc3[nH]ccc23)cn1)NO | –
3 | < 4.00 | – | 6.26 | < 4.00 | < 4.00 | < 4.00 | 5.70 | 5.92 | O=C(CCCCCCC(=O)Nc1ccc(NC(=O)CCCn2cc(-c3ncnc4[nH]ccc34)cn2)cc1)NO | –
4 | 5.43 | – | – | 4.98 | 5.70 | 5.07 | – | – | CN1CCc2c(c3ccccc3n2Cc2ccc(C(=O)NO)cc2)C1 [TUBASTATIN A] | pIC50 (HL-60 [4]): < 5.40; pIC50 (Jurkat): < 5.40; pIC50 (HEL 92.1.7): < 5.40
5 | 4.88 | 5.45 | 7.06 | 4.89 | 4.39 | 4.27 | > 6.00 | 7.37 | O=C(CCCCCCCCCCn1cc(-c2ncnc3[nH]ccc23)cn1)NO | –
6 | 4.82 | 6.96 | 9.85 | 4.59 | 4.71 | 4.62 | 6.00 | 6.58 | O=C(CCCCCCC(=O)Nc1ccc(NCCCn2cc(-c3ncnc4[nH]ccc34)cn2)cc1)NO | pIC50 (HL-60 [4]): < 5.00; pIC50 (Jurkat): 5.40; pIC50 (HEL 92.1.7): < 5.40
7 | – | 8.22 | 9.00 | – | – | – | – | 7.19 | CC(CCCCCC(=O)NO)n1cc(-c2ncnc3[nH]ccc23)cn1 (stereo not drawn) | pIC50 (Histone deacetylase 2): 7.33; pIC50 [5]: 7.62; pIC50 (Histone deacetylase 5): 5.13; pIC50 [6]: 7.51; inhibition [7]: 40%; pIC50 [8]: 6.84; inhibition [9]: 8%; pIC50 [10]: 6.36; pIC50 [11]: 7.96; pIC50 (Histone deacetylase 8): 6.51; pIC50 (Histone deacetylase 9): 5.07; inhibition [12]: 33%
8 | 4.91 | 7.44 | 8.74 | 4.89 | 4.93 | 4.89 | 5.70 | 6.32 | O=C(CCCCCCCn1cc(-c2ncnc3[nH]ccc23)cn1)NO | –
9 | – | – | – | – | – | – | – | – | C1=N/C2=N/c3ccc(OCCN4CCCC4)c(c3)COC/C=C/COCc3cccc(c3)C(=C1)N2 [PACRITINIB] | pIC50 (cells [13]): 5.80; pIC50 (KMS-12-BM): 6.12; pIC50 (cells [14]): 5.69; pIC50 (MOLM-14): 7.10
10 | – | – | – | – | 5.73 | – | – | – | O=C(CCCCCCC(=O)Nc1ccccc1)NO [VORINOSTAT] | –
11 | – | – | – | – | – | – | – | – | O=C(CCCCCCOc1ccc2cc1COC/C=C/COCc1cccc(c1)-c1ccnc(n1)N2)NO | pIC50 (KMS-12-BM): 5.68; pIC50 (cells [14]): 5.68; Activity (HL-60 [15]): 47%; pIC50 (HL-60 [4]): 5.40; pIC50 (Jurkat): 5.92; pIC50 (HEL 92.1.7): 6.03
12 | < 4.00 | – | 6.22 | < 4.00 | < 4.00 | < 4.00 | 5.30 | 5.45 | O=C(CCCn1cc(-c2ncnc3[nH]ccc23)cn1)NO | –
13 | < 4.30 | 6.58 | 9.05 | 4.15 | 4.64 | < 4.30 | 5.70 | 6.06 | O=C(CCCCCCC(=O)Nc1ccc(CCCn2cc(-c3ncnc4[nH]ccc34)cn2)cc1)NO | –
